TRPC6 act: mouse TRPC6 channel activators, primary screen, cell-based, HEK293, membrane potential dye; AID 2550, 2010; HEK293-TRPC6 membrane potential dye fluorescence; hits give high values; actives 0.13% (n = 310,000); Short transient receptor potential channel 6 (Mus musculus), Q61143; B-score at 10 µM;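 active = B-score of the integrated fluorescence ratio above library mean plus 3 SD, and starting fluorescence ratio within library mean plus 5 SD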;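 also: higher score means more depolarization so channel activation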
TRPC4 agonist: activators of mouse TRPC4 channel, primary screen, Fluo4 calcium, HEK293 TRPC4beta/mu-opioid cells; AID 2237, 2010; actives 0.49% (n = 310,000); B-score at 10 µM; Fluo4 calcium fluorescence; hits give high values;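 active = B-score above 5 SD of library B-scores, and initial fluorescence ratio not above library mean plus 5 SD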;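 also: positive B-score marks a calcium rise read as TRPC4 activation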
Target sequence (Q9QUQ5 whole entry, looked up): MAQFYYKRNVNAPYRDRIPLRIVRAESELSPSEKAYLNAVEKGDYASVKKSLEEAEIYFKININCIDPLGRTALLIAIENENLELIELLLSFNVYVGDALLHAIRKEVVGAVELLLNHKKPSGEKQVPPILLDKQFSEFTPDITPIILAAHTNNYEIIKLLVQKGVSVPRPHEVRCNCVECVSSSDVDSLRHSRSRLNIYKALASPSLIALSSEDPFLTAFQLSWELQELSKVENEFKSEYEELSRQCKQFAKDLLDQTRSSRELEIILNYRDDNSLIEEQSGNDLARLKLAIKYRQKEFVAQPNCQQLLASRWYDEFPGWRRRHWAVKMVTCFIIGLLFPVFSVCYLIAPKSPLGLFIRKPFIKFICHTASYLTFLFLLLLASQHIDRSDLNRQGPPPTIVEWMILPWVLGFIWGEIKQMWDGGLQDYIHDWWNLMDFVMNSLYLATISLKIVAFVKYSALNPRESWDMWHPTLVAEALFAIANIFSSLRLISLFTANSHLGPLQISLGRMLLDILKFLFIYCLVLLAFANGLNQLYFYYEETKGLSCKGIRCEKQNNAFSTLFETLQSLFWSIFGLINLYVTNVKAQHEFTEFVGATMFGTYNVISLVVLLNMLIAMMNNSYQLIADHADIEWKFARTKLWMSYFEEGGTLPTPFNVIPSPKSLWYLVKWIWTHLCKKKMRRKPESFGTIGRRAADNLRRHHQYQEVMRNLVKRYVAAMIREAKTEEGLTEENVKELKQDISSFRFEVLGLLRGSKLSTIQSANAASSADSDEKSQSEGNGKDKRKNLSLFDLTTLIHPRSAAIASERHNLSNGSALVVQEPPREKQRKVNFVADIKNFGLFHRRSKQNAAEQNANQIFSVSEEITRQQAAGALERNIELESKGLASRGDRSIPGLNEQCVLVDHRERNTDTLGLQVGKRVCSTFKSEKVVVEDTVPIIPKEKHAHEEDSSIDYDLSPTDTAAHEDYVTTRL
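Assay system: HEK293 stable line with TRPC4beta plus mu-opioid receptor; schedule: 45 min room-temperature Fluo4 loading, 110 s read; technique: kinetic Fluo4 calcium fluorescence; evaluation: integrated baseline-normalised fluorescence ratio, converted to per-well B score; controls: buffer (low) and maximal DAMGO (high)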
TRPC6 inhibitor: mouse TRPC6 channel inhibitors, primary screen, cell-based, HEK293, membrane potential dye; Short transient receptor potential channel 6 (Mus musculus), Q61143; ACh-evoked depolarization; hits give low values; B-score at 10 µM; actives 1.1% (n = 310,000); AID 2553, 2010;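 active = B-score under library mean minus 3 SD, initial fluorescence not abnormally high, positive integrated signal ratio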;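 also: B-score derived from integrated fluorescence ratio over the kinetic read; more negative B-score means stronger inhibition of depolarization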
TRPC4 PAM: positive allosteric modulators of TRPC4, primary screen, cell-based, mouse TRPC4beta, HEK293 mu-opioid, Fluo-4 calcium; B-score at 10 µM; Short transient receptor potential channel 4 (Mus musculus), Q9QUQ5; AID 2227, 2009; actives 0.42% (n = 310,000); DAMGO EC20, Fluo-4 Ca2+ flux; hits give high values;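 active = B-score of calcium response area above 5 SD of library B-scores, with initial fluorescence ratio within 5 SD of library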;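 also: B-score of integrated fluorescence ratio over time as area under calcium response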
TRPC4 block: inhibitors of mouse TRPC4 channel, primary screen, Fluo4 calcium, HEK293 TRPC4beta/mu-opioid cells; DAMGO-evoked Fluo4 calcium flux; hits give low values; B-score at 10 µM; actives 0.39% (n = 300,000);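 active = B-score over 3 SD under the library average, no early fluorescence shift, positive overall ratio signal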
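Assay system: Stable TRPC4beta/mu-opioid receptor HEK293 cells | Reagent: DAMGO in two steps, submaximal then maximal | Compound dosing: Single concentration per test compound | Signal: Fluo4 Ca2+ flux fluorescence | Evaluation: Per-well B score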
TRPC4 spec 2: second selectivity test of TRPC6 inhibitors: effect on mouse TRPC4. actives 42% (n = 920). shares compounds with TRPC6 inhibitor. inhibition, % at 10 µM. HEK293 TRPC4/MOR, membrane potential dye fluorescence; channel activated by saturating DAMGO dose;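 active = compounds whose fluorescence signal differed from control wells by over 3 SD, either direction, in both duplicate plates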
TRPC4 spec: mouse TRPC4 modulation by TRPC6 hits, confirmation, selectivity assay for TRPC6 inhibitor project, cell-based, HEK293 TRPC4/mu-opioid, membrane potential dye. shares compounds with TRPC6 inhibitor. activity change, negative = inhibition, % at 10 µM. membrane potential fluorescence. actives 61% (n = 920);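 active = rise or fall in signal beyond 3 SD of buffer-only wells in both replicate plates, either sign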;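 also: integrated kinetic ratio of fluorescence range over baseline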
HEK293 MPD ctr 2-1: nonspecific membrane potential effects, parental HEK293, confirmation, counter-screen for TRPC6 inhibitor project, cell-based, second counter screen | shares compounds with TRPC6 inhibitor | parental HEK293 membrane potential dye fluorescence; maximal acetylcholine challenge after compound addition | signal change vs control, % at 10 µM | actives 31% (n = 920) | AID 2779, 2010;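 active = membrane potential signal moving either way by over 3 SD of the maximum-effect control, in both duplicate plates, meaning non-specific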
HEK293 MPD ctr-1: membrane potential modulation in parental HEK293, confirmation, counter-screen for TRPC6 inhibitor project, cell-based | shares compounds with TRPC6 inhibitor | parental HEK293 membrane potential dye fluorescence | membrane potential signal change, % at 10 µM | actives 60% (n = 920) | AID 2780, 2010;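 active = membrane potential signal shifting up or down by more than 3 SD of buffer-only wells, on both duplicate plates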
HEK293 MPD ctr-2: parental HEK293 membrane potential modulation, confirmation, counter-screen for TRPC6 modulator project, cell-based; shares compounds with TRPC6 inhibitor; membrane potential dye fluorescence; membrane potential signal change, % at 10 µM; actives 51% (n = 2,400); AID 488924, 2010;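 active = membrane potential signal moves up or down beyond 5 SD from buffer-only wells, on both duplicate plates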
HEK293 MPD ctr 2-2: second counter-screen for TRPC6 modulators: effect in parental HEK293 cells. shares compounds with TRPC6 inhibitor. membrane potential dye fluorescence; after compound, maximal acetylcholine stimulation. inhibition, % at 10 µM. actives 14% (n = 2,400);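 active = membrane potential signal drops by more than 5 SD from the mean control signal, in both duplicate plates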;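 also: plate controls were acetylcholine ECmax control wells for no effect and buffer only wells for full effect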
TRPC4/MOR mod: TRPC4 modulation by TRPC6 hit compounds, confirmation, selectivity assay for TRPC6 modulator project, cell-based, HEK293 TRPC4/mu-opioid, membrane potential dye, mouse; membrane potential fluorescence; actives 69% (n = 2,400); percent change from control (negative = decrease, positive = increase), % at 10 µM; shares compounds with TRPC6 inhibitor;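 active = membrane potential signal moved up or down beyond 5 SD of buffer control wells, in both duplicate plates, actives on both sides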;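 also: plate controls were assay buffer wells for no effect and DAMGO maximal-effect wells for full effect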
TRPC4 ctr inh 2: second check of whether TRPC6 modulators also affect mouse TRPC4 | shares compounds with TRPC6 inhibitor | HEK293 TRPC4/mu-opioid, membrane potential dye fluorescence; stimulated with maximal-effect DAMGO | inhibition, % at 10 µM | actives 55% (n = 2,400) | AID 488928;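 active = drop in membrane potential signal beyond 5 SD of the control wells in both duplicate plates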;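 also: TRPC4 counter screen for TRPC6 hits run under conditions tuned for TRPC6 not TRPC4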
TRPC6 block conf: mouse TRPC6 channel inhibitors, confirmation, HEK293 cells, membrane potential dye, duplicate; shares compounds with TRPC6 inhibitor; ACh-evoked depolarization; inhibition, % at 10 µM; actives 43% (n = 3,300); AID 488960, 2010;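 active = fluorescence ratio falls more than 5 SD below the full-stimulation control mean, in both duplicate runs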;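 also: integrated fluorescence ratio of peak minus minimum over baseline after agonist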
TRPC6 act conf: mouse TRPC6 channel activators, confirmation, HEK293 cells, membrane potential dye, duplicate; actives 11% (n = 2,800); activation, % at 10 µM; HEK293-TRPC6 membrane potential dye fluorescence, FDSS; shares compounds with TRPC6 inhibitor; AID 488961, 2010;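 active = ratio signal rise beyond 5 SD above unstimulated control wells' mean, seen in both duplicate runs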;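 also: plate controls were buffer EC0 wells for no effect and acetylcholine ECmax response for full effect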
An asterisk follows results filed as active; i = inactive; · = no result given. This is a sample that favours compounds with a hit; in the whole collection about 2.3% have one here.

SMILES | TRPC6 act | TRPC4 agonist | TRPC6 inhibitor | TRPC4 PAM | TRPC4 block | HEK293 MPD ctr-2 | HEK293 MPD ctr 2-2 | TRPC4/MOR mod | TRPC4 ctr inh 2 | TRPC6 block conf | TRPC6 act conf | others
Cc1onc(-c2ccccc2)c1C(=O)N/N=C/c1ccc([N+](=O)[O-])s1 | i | i | -8.16* | i | i | · | · | · | · | i | i | TRPC4 spec 2=i;TRPC4 spec=i;HEK293 MPD ctr 2-1=i;HEK293 MPD ctr-1=i
COc1ccc(OC)c(Nc2cc(C)nc3ccc(C)cc23)c1 | i | i | -7.48* | i | -6* | · | · | · | · | 66.9%* | i | TRPC4 spec 2=52.5%*;TRPC4 spec=-14.5%*;HEK293 MPD ctr 2-1=i;HEK293 MPD ctr-1=-239.0%*
CCCCCNc1nc(N2CCCC2)c2c(c1C#N)CCN(C)C2 | i | i | -6.62* | i | i | · | · | · | · | 71.0%* | i | TRPC4 spec 2=41.0%*;TRPC4 spec=-22.2%*;HEK293 MPD ctr 2-1=i;HEK293 MPD ctr-1=-272.0%*
Cc1cc(=O)c2ccc(C(F)(F)F)cc2[nH]1 | i | i | i | i | i | · | · | · | · | · | ·
CN1CCc2c(sc(NC(=O)c3ccc(S(=O)(=O)N4CCCCCC4)cc3)c2C(N)=O)C1 | i | i | -6.45* | i | i | i | i | -69.0%* | i | i | i
COCCNC(=O)CN1C(=O)NC2(CCCc3ccccc32)C1=O (stereo not given) | i | i | i | i | i | · | · | · | · | · | ·
O=c1[nH]c(C(Cl)(Cl)Cl)nc2ccc3ccccc3c12 | i | i | i | i | i | · | · | · | · | · | ·
CC1=C(C(=O)NCc2ccccc2)C(c2ccccc2OCC(N)=O)NC(=O)N1 (stereo not given) | i | i | i | i | i | · | · | · | · | · | ·
